pIC50: −log10 of the molar value.
Columns and labels:
[1] = biological target: T1, Cholecystokinin receptor type A (Rattus norvegicus, UniProt P30551); assay: In vitro inhibition of [3H]propionyl-CCK-8 binding to rat pancreatic membranes at Cholecystokinin type A receptor.; type: cell membranes, Membrane
T1 sequence (P30551 whole entry): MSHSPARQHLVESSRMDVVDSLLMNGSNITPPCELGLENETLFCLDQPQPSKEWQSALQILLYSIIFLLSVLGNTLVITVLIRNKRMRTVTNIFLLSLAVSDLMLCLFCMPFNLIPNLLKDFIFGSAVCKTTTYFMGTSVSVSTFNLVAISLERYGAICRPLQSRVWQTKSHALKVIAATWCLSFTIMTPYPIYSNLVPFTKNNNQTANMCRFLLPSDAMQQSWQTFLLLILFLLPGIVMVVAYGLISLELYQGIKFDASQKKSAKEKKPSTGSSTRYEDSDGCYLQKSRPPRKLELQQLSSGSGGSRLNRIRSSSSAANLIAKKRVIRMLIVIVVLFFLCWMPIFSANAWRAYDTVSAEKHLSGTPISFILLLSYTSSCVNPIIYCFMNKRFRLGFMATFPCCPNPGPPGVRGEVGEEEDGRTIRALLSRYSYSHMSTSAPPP
How it was run: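 Rat pancreas homogenized in Pipes-HCl pH 6.5 with 30 mM MgCl2 and spun twice (50000g, 10 min, 4 °C). Membranes (0.2 mg protein/tube) incubated with 0.5 nM [3H]pCCK-8 in the same buffer plus bacitracin and soybean trypsin inhibitor (0.2 mg/mL each), 120 min at 25 °C. Nonspecific binding defined with 1 μM CCK-8. Seven concentrations in duplicate, ≥3 experiments, mean ± SEM.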

[2] = biological target: T2, Gastrin/cholecystokinin type B receptor (Rattus norvegicus, UniProt P30553); assay: In vitro inhibition of [3H]propionyl-CCK-8 binding to rat cerebral cortex membranes at Cholecystokinin type B receptor.; type: cell membranes, Membrane
T2 sequence (P30553 whole entry): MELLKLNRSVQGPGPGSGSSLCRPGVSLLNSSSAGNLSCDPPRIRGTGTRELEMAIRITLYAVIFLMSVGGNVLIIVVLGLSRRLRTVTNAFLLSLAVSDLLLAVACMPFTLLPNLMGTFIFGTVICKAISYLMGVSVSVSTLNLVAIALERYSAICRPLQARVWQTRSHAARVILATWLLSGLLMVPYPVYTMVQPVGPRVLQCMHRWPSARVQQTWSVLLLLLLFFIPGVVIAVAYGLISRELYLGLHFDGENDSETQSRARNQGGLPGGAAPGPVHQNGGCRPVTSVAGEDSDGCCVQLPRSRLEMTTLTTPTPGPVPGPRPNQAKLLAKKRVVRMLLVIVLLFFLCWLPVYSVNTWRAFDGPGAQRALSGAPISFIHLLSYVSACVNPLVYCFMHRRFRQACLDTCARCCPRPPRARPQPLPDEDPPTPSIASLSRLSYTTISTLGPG
How it was run: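 Rat cerebral cortex homogenized in 50 mM Tris-HCl pH 7.4 with 5 mM MgCl2 and spun twice (100000g, 35 min, 4 °C). Membranes (0.45 mg protein/tube) incubated with 1 nM [3H]pCCK-8 in the same buffer plus bacitracin 0.2 mg/mL, 60 min at 25 °C. Nonspecific binding defined with 1 μM CCK-8. Seven test concentrations in duplicate, at least three experiments, mean ± SEM.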

[3] = species on record: Rattus norvegicus; assay: Inhibition of CCK-8-stimulated amylase release from pancreatic acinar cells; type: functional, cell-based
How it was run: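 Pancreatic acini prepared by collagenase digestion (70 U/mL, three 10-min incubations at 37 °C under O2). Acini incubated 30 min at 37 °C under pure O2 with agitation. Amylase release was stimulated by 0.1 nM CCK-8 and expressed as percent of acinar amylase released. Percent inhibition was calculated across increasing drug concentrations, and IC50 is given with a range.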

SMILES	pIC50 [1]	pIC50 [2]	pIC50 [3]
O=C(N[C@@H]1C[C@H]2c3[nH]c4ccccc4c3C[C@H](C(=O)N[C@H](Cc3ccccc3)C(=O)O)N2C1=O)OCc1ccccc1	< 6.00	5.43	
O=C(O)C[C@@H](Cc1ccccc1)NC(=O)[C@H]1Cc2c([nH]c3ccccc23)[C@@H]2C[C@@H](NC(=O)OCc3ccccc3)C(=O)N12	< 6.00	< 5.00	
O=C(O)C[C@@H](Cc1ccccc1)NC(=O)[C@@H]1Cc2c([nH]c3ccccc23)[C@H]2C[C@H](NC(=O)OCc3ccccc3)C(=O)N21		5.57	
O=C(N[C@@H]1C[C@H]2c3[nH]c4ccccc4c3C[C@H](C(=O)N[C@@H](Cc3ccccc3)C(=O)O)N2C1=O)OCc1ccccc1	8.76	6.69	8.92
COC(=O)C[C@@H](Cc1ccccc1)NC(=O)[C@H]1Cc2c([nH]c3ccccc23)[C@@H]2C[C@@H](NC(=O)OCc3ccccc3)C(=O)N12	< 6.00	5.31	
O=C(N[C@H]1C[C@@H]2c3[nH]c4ccccc4c3C[C@@H](C(=O)N[C@H](Cc3ccccc3)C(=O)O)N2C1=O)OCc1ccccc1	7.26	< 5.00	
CN1C(=O)[C@@H](NC(=O)c2cc3ccccc3[nH]2)N=C(c2ccccc2)c2ccccc21 [DEVAZEPIDE]			8.60
NC(=O)[C@H](Cc1ccccc1)NC(=O)[C@@H]1Cc2c([nH]c3ccccc23)[C@H]2C[C@H](NC(=O)OCc3ccccc3)C(=O)N21	< 6.00	< 5.00	

Continued, in another order:

pIC50 [1]	pIC50 [2]	SMILES	pIC50 [3]
7.32	< 5.00	COC(=O)[C@H](Cc1ccccc1)NC(=O)[C@@H]1Cc2c([nH]c3ccccc23)[C@H]2C[C@H](NC(=O)OCc3ccccc3)C(=O)N21	
< 6.00	< 5.00	COC(=O)[C@@H](Cc1ccccc1)NC(=O)[C@H]1Cc2c([nH]c3ccccc23)[C@@H]2C[C@@H](NC(=O)OCc3ccccc3)C(=O)N12	
	< 5.00	O=C(O)C[C@H](Cc1ccccc1)NC(=O)[C@@H]1Cc2c([nH]c3ccccc23)[C@H]2C[C@H](NC(=O)OCc3ccccc3)C(=O)N21	
8.33	< 5.00	O=C(N[C@H]1C[C@@H]2c3[nH]c4ccccc4c3C[C@@H](C(=O)N[C@@H](Cc3ccccc3)C(=O)O)N2C1=O)OCc1ccccc1	8.22
< 6.00	< 5.00	COC(=O)[C@@H](Cc1ccccc1)NC(=O)[C@@H]1Cc2c([nH]c3ccccc23)[C@H]2C[C@H](NC(=O)OCc3ccccc3)C(=O)N21	
< 6.00	< 5.00	COC(=O)C[C@H](Cc1ccccc1)NC(=O)[C@H]1Cc2c([nH]c3ccccc23)[C@@H]2C[C@@H](NC(=O)OCc3ccccc3)C(=O)N12	
7.01	< 5.00	O=C(O)C[C@H](Cc1ccccc1)NC(=O)[C@H]1Cc2c([nH]c3ccccc23)[C@@H]2C[C@@H](NC(=O)OCc3ccccc3)C(=O)N12	
6.35	5.25	COC(=O)[C@H](Cc1ccccc1)NC(=O)[C@H]1Cc2c([nH]c3ccccc23)[C@@H]2C[C@@H](NC(=O)OCc3ccccc3)C(=O)N12	
< 6.00	< 5.00	NC(=O)[C@@H](Cc1ccccc1)NC(=O)[C@@H]1Cc2c([nH]c3ccccc23)[C@H]2C[C@H](NC(=O)OCc3ccccc3)C(=O)N21	

— ChEMBL document CHEMBL1133683, “beta-Turned dipeptoids as potent and selective CCK(1) receptor antagonists” (J Med Chem, 2000)
